Assays:
[1] = biological target: purified bovine cathepsin B (Bos taurus, UniProt P07688); experiment: Inhibition of cathepsin B, fluorogenic substrate assay; type: biochemical
How it was run: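 Pre-incubated 10 min at room temperature with increasing inhibitor concentrations, then Z-Leu-Arg-AMC added (0.25 mM final) at 30°C. Linear hydrolysis rate read for 20 min (ex 365/em 450 nm). Triplicates, mean ± SEM. IC50 from activity loss.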

calpain = experiment: Inhibition of calpain; type: biochemical; details: data not shown

## CC(C)C[C@H](NC(=O)N1CCOCC1)C(=O)N[C@H](/C=C/S(=O)(=O)c1ccccc1)CCc1ccccc1 [LHVS, Morpholinurea-leucine-homophenylalanine-vinylsulfone-phenyl, reference compound]
[1]
  inhibition of cathepsin B (in words): targets also cathepsin B
calpain
  inhibition of calpain (in words): targets
